Measurements reported in PubChem BioAssay AID504649 (Molecular Libraries Program, Specialized Chemistry Center, …, 2011).
The source made the active and inactive calls.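 The calls were made as follows: active = half-maximal inhibitory concentration IC50 of 10 µM or lower; inactive = the rest.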

Biological target: Transitional endoplasmic reticulum ATPase (Homo sapiens) (UniProt P55072)
Assay: blockers of VCP-dependent reporter clearance – imaging, HeLa, UbG76V-GFP, round 3, SAR follow-up (AID 504649)
Settings: HeLa UbG76V-GFP degradation; for inhibition: at 20 µM (top of the series)
Procedure, shortened: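 Assay system: HeLa cells expressing UbG76V-GFP proteasome degradation reporter; times: MG132 pre-treatment 1 h, GFP imaging 70–170 min into chase; measured by: imaged GFP fluorescence intensity, ~500 cells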

Chain of Transitional endoplasmic reticulum ATPase (Homo sapiens) (P55072 whole entry, looked up): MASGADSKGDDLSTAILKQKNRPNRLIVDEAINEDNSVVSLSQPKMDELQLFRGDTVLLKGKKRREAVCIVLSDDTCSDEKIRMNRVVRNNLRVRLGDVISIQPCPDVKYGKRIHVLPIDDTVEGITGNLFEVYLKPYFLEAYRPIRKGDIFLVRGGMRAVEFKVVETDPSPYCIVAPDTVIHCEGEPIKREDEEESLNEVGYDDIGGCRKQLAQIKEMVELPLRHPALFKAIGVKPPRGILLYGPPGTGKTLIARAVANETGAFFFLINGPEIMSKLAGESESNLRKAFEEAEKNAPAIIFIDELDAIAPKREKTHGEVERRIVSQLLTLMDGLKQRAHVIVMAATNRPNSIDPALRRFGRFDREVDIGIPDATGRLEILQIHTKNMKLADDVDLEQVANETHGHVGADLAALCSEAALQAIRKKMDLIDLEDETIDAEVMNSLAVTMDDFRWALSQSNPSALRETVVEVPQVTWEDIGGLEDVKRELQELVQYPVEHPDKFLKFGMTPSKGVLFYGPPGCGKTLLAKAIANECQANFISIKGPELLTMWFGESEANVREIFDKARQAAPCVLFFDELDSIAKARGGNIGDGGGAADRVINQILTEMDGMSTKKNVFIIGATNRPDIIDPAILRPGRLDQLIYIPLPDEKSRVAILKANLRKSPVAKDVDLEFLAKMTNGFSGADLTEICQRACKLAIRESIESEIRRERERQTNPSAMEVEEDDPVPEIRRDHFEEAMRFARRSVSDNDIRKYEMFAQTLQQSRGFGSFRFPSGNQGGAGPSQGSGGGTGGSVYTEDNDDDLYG

Work on COc1cccc2c(NCc3ccccc3)nc(-n3c(=O)oc4ccccc43)nc12 yielded an IC50 of 5 µM.
Work on c1ccc(CNc2nc(N3CCOc4ccccc43)nc3c(-c4ccccc4)cccc23)cc1 yielded an IC50 of 5 µM.
Work on COc1cccc2c(NCc3ccccc3)nc(N3CCN(C(C)=O)c4ccccc43)nc12 yielded an IC50 of 8 µM.
Work on COc1cccc2c(NCc3ccccc3)nc(-n3c(N)nc4cc(C)ccc43)nc12 yielded an IC50 of 2.5 µM.
In the case of CCN(CC)CCOc1cccc2c(NCc3ccccc3)nc(N3CCOc4ccccc43)nc12, the IC50 is reported as 5.3 µM.
With COc1cccc2c(NCc3ccccc3)nc(N(C)Cc3ccccc3)nc12 the IC50 was > 20 µM (inactive).
CN(c1ccccc1)c1nc(NCc2ccccc2)c2ccccc2n1 was tested, and the IC50 was 9.2 µM.
COc1cccc2c(NCc3ccccc3)nc(-n3c(N)nc4cc(C)c(C)cc43)nc12 was tested, and the inhibition was “inactive”.
With COc1cccc2c(NCc3ccccc3)nc(NCc3cncs3)nc12 the IC50 was “inactive”.
For COc1ccc(-c2cccc3c(NCc4ccccc4)nc(N4CCOc5ccccc54)nc23)cc1, the IC50 was 9 µM.
Molecule COc1ccc2c(c1)nc(N)n2-c1nc(NCc2ccccc2)c2cccc(OC)c2n1 has an IC50 of 0.96 µM.
With COc1cccc2c(NCc3ccccc3)nc(NC(C)c3ccccc3)nc12 (stereo not given) the IC50 was 2.1 µM.
For COc1cccc2c(NCc3ccccc3)nc(N3CCN(C(C)=O)CC3)nc12, the IC50 was > 20 µM (inactive).
With COc1cccc2c(NCc3ccccc3)nc(Nc3nc4ccccc4s3)nc12 the IC50 was “inactive”.
For COc1cccc2c(NCc3ccccc3)nc(Nc3nc4ccccc4n3C)nc12, the IC50 was 7.8 µM.
With COc1cccc2c(NCc3ccccn3)nc(N3CCNc4ccccc43)nc12 the IC50 was “inactive”.
OCCOc1cccc2c(NCc3ccccc3)nc(N3CCOc4ccccc43)nc12 showed an IC50 of 3.8 µM.
With c1ccc(CNc2nc(N3CCOc4ccccc43)nc3c2CCCC3)cc1 the IC50 was 3.5 µM.
COc1cccc2c(NCc3ccccc3)nc(N3CCOc4ccccc43)nc12 was tested, and the IC50 was 3.3 µM.
For COCCOc1cccc2c(NCc3ccccc3)nc(N3CCOc4ccccc43)nc12, the IC50 was 6.5 µM.
Work on COc1cccc2c(NCC3CCCCC3)nc(N3CCOc4ccccc43)nc12 yielded an IC50 of 8.2 µM.
For COc1cccc2c(NCc3ccccc3)nc(-n3cnc4ccccc43)nc12, the inhibition was “inactive”.
For COc1cccc2c(NCc3ccc(O)cc3)nc(N3CCOc4ccccc43)nc12, the IC50 was 7.3 µM.
With COc1cccc2c(NCc3ccccn3)nc(N3CCOc4ccccc43)nc12 the IC50 was “inactive”.
Molecule COc1cccc2c(NCc3ccccc3)nc(Nc3cc(C)cc(F)c3)nc12 has an IC50 of 7.1 µM.
Nc1nc2ccccc2n1-c1nc(NCc2ccccc2)c2ccccc2n1 gave an IC50 of 2.9 µM.
With Oc1cccc2c(NCc3ccccc3)nc(N3CCOc4ccccc43)nc12 the IC50 was 7.7 µM.
Work on COc1cccc2c(NCc3ccc(F)cc3)nc(N3CCOc4ccccc43)nc12 yielded an IC50 of 3.7 µM.
Work on COc1cccc2c(NCc3ccccc3)nc(N3CCN(C)c4ccccc43)nc12 yielded an IC50 of 7.8 µM.
Molecule COc1cccc2c(NCc3ccccc3)nc(-n3c(N)nc4c(F)cccc43)nc12 has an IC50 of 5.4 µM.
For Cc1nc(N2CCOc3ccccc32)nc(NCc2ccccc2)c1C, the IC50 was “inactive”.
For COc1cccc2c(NCc3ccccc3)nc(Nc3ccccc3O)nc12, the IC50 was 2.8 µM.
COc1cccc2c(NCc3ccccc3)nc(NCc3cccs3)nc12 showed an IC50 of 1.8 µM.
In the case of COc1cccc2c(NCc3cncs3)nc(N3CCOc4ccccc43)nc12, the IC50 is reported as > 20 µM (inactive).
For Nc1nc2ccccc2n1-c1nccc(NCc2ccccc2)n1, the IC50 was “inactive”.
Work on COc1cccc2c(NCc3ccccc3)nc(NCC3CCCCC3)nc12 yielded an IC50 of 4.2 µM.
COc1cccc2c(NCc3ccccc3)nc(-n3c(N)nc4ccccc43)nc12 gave an IC50 of 0.9 µM.
c1ccc2c(c1)OCCN2c1nc(N2CCOc3ccccc32)c2ccccc2n1 showed an IC50 of 8.1 µM.
COc1cccc2c(NCc3ccccc3O)nc(N3CCOc4ccccc43)nc12 was tested, and the IC50 was 6 µM.
With Nc1nc2ccccc2n1-c1nc2c(c(NCc3ccccc3)n1)CCCC2 the IC50 was 1.8 µM.
In the case of COc1cccc2c(NCc3ccccc3)nc(-n3c(N)nc4cc(F)ccc43)nc12, the IC50 is reported as 6.8 µM.
With COc1cccc2c(NCc3ccccc3)nc(Nc3cccc(Cl)c3)nc12 the IC50 was 5.4 µM.
With COc1cccc2c(NCc3ccccc3)nc(-n3c(N)nc4cc(Cl)c(Cl)cc43)nc12 the IC50 was > 20 µM (inactive).
COc1cccc2c(NCc3ccccc3)nc(Nc3cccc(F)c3)nc12 gave an IC50 of 4.8 µM.
With c1ccc(CNc2nc(N3CCc4ccccc4C3)nc3ccccc23)cc1 the IC50 was 7 µM.
Molecule COc1cccc2c(NCc3ccccc3N(C)C)nc(N3CCOc4ccccc43)nc12 has an IC50 of 4.5 µM.
For Clc1ccccc1-c1nc(N2CCCc3ccccc32)c2ccccc2n1, the IC50 was “inactive”.
COc1cccc2c(NCc3cccs3)nc(N3CCOc4ccccc43)nc12 was tested, and the IC50 was 3 µM.
COc1cccc2c(NCc3ccccc3)nc(NC(N)=O)nc12 was tested, and the inhibition was “inactive”.
For COc1cccc2c(NCc3ccccc3)nc(N3CCNc4ccccc43)nc12, the IC50 was 3.7 µM.
In the case of CC(C)Nc1nc(Nc2cccc(Cl)c2)nc2ccccc12, the IC50 is reported as “inactive”.
With c1ccc(CNc2nc(N3CCOc4ccccc43)nc3ccsc23)cc1 the IC50 was 6.4 µM.
With N#CCOc1cccc2c(NCc3ccccc3)nc(N3CCOc4ccccc43)nc12 the IC50 was 7.7 µM.
With COc1cccc2c(NCc3ccccc3)nc(-n3c(N)nc4c(C)cccc43)nc12 the IC50 was 2.6 µM.
With COc1cccc2c(NCc3cccc(N(C)C)c3)nc(N3CCOc4ccccc43)nc12 the IC50 was “inactive”.
